Results pooled from the literature.
Target: Serine/threonine-protein kinase 33 (STK33, Homo sapiens, UniProt Q9BYT3)

With COc1ncccc1-c1cnn2ccc(N3CCN(C(=O)OC(C)C)CC3)nc12 the remaining binding was 100% (binding, competition with immobilised ligand; 1 µM).
For Cn1cc(-c2cc(F)cc(N3CCn4c(cc5c4CCCC5)C3=O)c2CO)cc(Nc2ccc(N3CCN(C4COC4)CC3)cn2)c1=O, the inhibition was -5% (enzyme activity, inhibitor; 0.1 µM).
COc1cc(Nc2ncc(F)c(Nc3ccc4c(n3)NC(=O)C(C)(C)O4)n2)cc(OC)c1OC has an inhibition of 85% (binding; 10 µM).
Cn1cc(-c2cccc(N3CCc4c(sc5c4CC(C)(C)C5)C3=O)c2CO)cc(Nc2ccncn2)c1=O gave an inhibition of 2% (enzyme activity, inhibitor; 1 µM).
With CC(C)(C)c1nc(-c2cccc(NS(=O)(=O)c3c(F)cccc3F)c2F)c(-c2ccnc(N)n2)s1 the remaining activity was 76% (enzyme activity, inhibitor, radiometric; 1 µM).
Cn1cncc1[C@](O)(COc1ccc(C#N)cc1-c1ccc(OC(F)(F)F)cc1)c1ccc(C#N)cc1 gave a remaining binding of 74% (cell-free assay, competition with immobilised ligand; 1 µM).
The remaining activity of CC(C)(C)c1nc2c(s1)c1nc(N)ncc1c1ccc(NS(=O)(=O)c3c(F)cccc3F)c(F)c12 is reported as 82% (enzyme activity, inhibitor, radiometric; 1 µM).
Cc1nn(C)cc1-c1nc2c(N3CCN(Cc4ccc(Cl)cc4)CC3)c(Cl)cnc2[nH]1 has a remaining binding of 100% (binding, competition with immobilised ligand; 1 µM).
For Nc1ccc2ncnc(NCCc3ccc(Oc4ccccc4)cc3)c2c1, the remaining activity was 101% (enzyme activity, inhibitor, radiometric; 0.5 µM).
With N#CC1(c2ccccn2)CCN(Cc2cc(C(=O)O)c(=O)n3ccccc23)CC1 the remaining binding was 56% (cell-free assay, competition with immobilised ligand; 1 µM).
Nc1ncc(-c2nc(N3CCOCC3)nc(N3CCOCC3)n2)c(C(F)F)n1 has a remaining binding of 94% (binding, competition with immobilised ligand; 10 µM).
CCOC(=O)c1c(C)[nH]c(/C=C2\C(=O)Nc3ccccc32)c1C has a remaining activity of 83.7% (enzyme activity, inhibitor, radiometric; 0.5 µM).
